Two molecules from ChEMBL document CHEMBL2331355, “Synthesis, structure activity relationship and mode of action of 3-substitutedphenyl-1-(2,2,8,8-tetramethyl-3,4,9,10-tetrahydro-2H,8H-pyrano[2,3-f]chromen-6-yl)-propenones as novel anticancer agents in human leukaemia HL-60 cells” (Eur J Med Chem, 2013) can be followed below.

For test [1], the system named is PC-3. The experiment in a line: Growth inhibition of human PC3 cells at 10 uM after 48 hrs by MTT assay. The class given is functional. Conditions: PC-3, 48 h, read-out: GI. In a few lines:
(§1)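 MTT assay. Suspension or adherent cells were exposed to compound for 48 h. OD was read at 570 nm (reference 620 nm), with untreated control OD set as 100% viability. Results are percent growth inhibition, mean ± SD of three independent experiments.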
On the technique in general: Tetrazolium assays rely on reduction of a dye to a coloured formazan, in cell work by metabolically active cells.

Test [2] has as its system HL-60. As to the kind of experiment: Growth inhibition of human HL60 cells at 10 uM after 48 hrs by MTT assay. The class given is functional. Conditions: HL-60, 48 h, read-out: GI. In a few lines: as §1

For the molecule `O=c1[nH]cc(F)c(=O)[nH]1` [FLUOROURACIL], the inhibition of growth at 10 µM was found to be 72% in test [1] and 84% in test [2]. Regarding `CO[C@@]12[C@H](COC(N)=O)C3=C(C(=O)C(C)=C(N)C3=O)N1C[C@@H]1N[C@@H]12` [MITOMYCIN], the inhibition of growth at 10 µM in test [1] amounted to 68%.
